In ChEMBL document CHEMBL2331266, “Five-membered iminocyclitol α-glucosidase inhibitors: synthetic, biological screening and in silico studies” (Bioorg Med Chem, 2013):
Each block holds one molecule with its values, some of them ahead of it.

Assays:
[1] = system: Saccharomyces cerevisiae; experiment: Inhibition of Saccharomyces cerevisiae alpha-glucosidase using p-nitrophenyl-alpha-D-[…] as substrate at = / >10.9 mM after 20 mins by UV/Vis spectrophotometric analysis
Summary of the method: (§1)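 Baker's yeast α-glucosidase at 0.04 U/mL in 0.1 M phosphate buffer, pH 6.7. Substrate was 2 mM p-nitrophenyl-α-D-glucopyranoside; the optimized Km was 0.258 mM. Inhibitors were dissolved in 2% DMSO in the same buffer and tested at up to 46 mM. Activity was read as the p-nitrophenol released. Five replicates per sample.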

[2] = Inhibition of Saccharomyces cerevisiae alpha-glucosidase using p-nitrophenyl-alpha-D-[…] as substrate after 20 mins by UV/Vis spectrophotometric analysis; summary of the method: as §1
[3] = system: Saccharomyces cerevisiae; experiment: Inhibition of Saccharomyces cerevisiae alpha-glucosidase using p-nitrophenyl-alpha-D-[…] as substrate at 25 mM after 20 mins by UV/Vis spectrophotometric analysis; summary of the method: as §1

SMILES: C[C@H]1O[C@H](O[C@H]2[C@H](O)[C@@H](O)[C@@H](O[C@H]3[C@H](O)[C@@H](O)C(O)O[C@@H]3CO)O[C@@H]2CO)[C@H](O)[C@@H](O)[C@@H]1N[C@H]1C=C(CO)[C@@H](O)[C@H](O)[C@H]1O (stereo partly specified) [ACARBOSE]
IC50 [2]: 25 mM

SMILES: CC(=O)O[C@@H]1CNC[C@H]1OC(C)=O
inhibition [3]: 40%

SMILES: O[C@H]1CN(Cc2ccccc2)C[C@@H]1O
inhibition [1]: > 50% | IC50 [2]: 38 mM

Continued by falling IC50 [2], values first:

inhibition [1]: > 50% | IC50 [2]: 25 mM
SMILES: O[C@@H]1CN(Cc2ccccc2)C[C@H]1O

inhibition [3]: 80% | inhibition [1]: > 50% | IC50 [2]: 12.5 mM
SMILES: CC(=O)O[C@H]1CNC[C@@H]1OC(C)=O

inhibition [1]: > 50% | IC50 [2]: 10.9 mM
SMILES: O[C@H]1CNC[C@@H]1O
